# From PubChem
# MC4R antagonist: MC4R antagonists of cAMP signaling, primary screen, cell-based, TR-FRET, antagonist arm of biased-ligand search; 360,000 compounds, 0.48% hits; MC4R-expressing cells, MTII-stimulated cAMP, LANCE TR-FRET; AID 540295, 2011; inhibition, % at 6.5 µM;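 active = inhibition above its plate's cutoff, the mean of tested wells on that plate plus 3 SD, cut at about 29% in these data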;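 note: 0% = Melanotan II alone and 100% = Melanotan II plus saturating MCL0020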
#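 material = U2OS cells stably expressing human melanocortin 4 receptor (MC4R) | also added = Melanotan II challenge | dosing = single nominal compound dose of 6.5 µM | detection = TR-FRET with Eu-cAMP and labeled anti-cAMP, 671 nm | replication = singlicate | timing = compound 30 min, challenge 1 h, detection 1 h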
# TLR4-MyD88 BLA: inhibitors of TLR4-MyD88 association in cells, primary screen, cell-based, HeLa CL3-4, BLA complementation, FRET ratio | Toll-like receptor 4 (Homo sapiens) + Myeloid differentiation primary response protein … | HeLa CL3-4 TLR4/MyD88 BLA complementation | inhibition, % at 8.4 µM | 200,000 compounds, 0.18% hits; in the data active = inhibition above about 25%;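 note: 0% = vehicle and 100% = reference inhibitor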
# MC4R ag barr: MC4R agonists recruiting beta-arrestin, primary screen, cell-based, luminescence, agonist arm of biased-ligand search; Melanocortin receptor 4 (Homo sapiens), P32245; U2OS MC4R beta-arrestin complementation; percent of melanotan II response, DMSO zero; activation, % at 8.9 µM; 360,000 compounds, 0.98% hits; AID 540308, 2011;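 active = activation above a per-plate cutoff, the mean activation of sample wells on that plate plus 3 SD, cut at about 8% in these data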
# NOD2 RIPK2 PPI: NOD2-RIPK2 binding disruptors in cells, primary screen, fluorescence, CHO cells, BLA complementation. 360,000 compounds, 0.38% hits. inhibition, % at 4.98 µM. AID 624267, 2012. Receptor-interacting serine/threonine-protein kinase 2 (Homo sapiens), O43353. CCF4 ratio; in the data active = inhibition above about 21%;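 note: 0% = vehicle only and 100% = reference blocker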
# Target sequence (O43353 whole entry, looked up): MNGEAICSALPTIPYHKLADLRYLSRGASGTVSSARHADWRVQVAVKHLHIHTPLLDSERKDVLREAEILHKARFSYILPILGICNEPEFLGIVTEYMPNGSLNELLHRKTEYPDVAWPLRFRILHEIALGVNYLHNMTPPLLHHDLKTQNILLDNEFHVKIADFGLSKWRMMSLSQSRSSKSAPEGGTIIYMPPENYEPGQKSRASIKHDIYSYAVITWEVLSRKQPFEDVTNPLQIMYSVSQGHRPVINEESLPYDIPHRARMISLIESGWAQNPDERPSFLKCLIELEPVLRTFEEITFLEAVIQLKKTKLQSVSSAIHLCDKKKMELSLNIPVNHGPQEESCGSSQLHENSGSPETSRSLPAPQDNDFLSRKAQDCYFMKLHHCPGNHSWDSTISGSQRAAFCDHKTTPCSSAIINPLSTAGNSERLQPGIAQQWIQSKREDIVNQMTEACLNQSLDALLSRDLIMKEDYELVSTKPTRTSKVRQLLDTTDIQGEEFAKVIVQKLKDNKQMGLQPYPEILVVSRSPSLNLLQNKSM
# TLR9-MyD88 inh: inhibitors of TLR9-MyD88 association in cells, primary screen, cell-based, CHO, BLA complementation, fluorescence | Toll-like receptor 9 (Homo sapiens) + Myeloid differentiation primary response protein … | CCF4 FRET ratio | 340,000 compounds, 0.21% hits | AID 504734, 2011 | inhibition, % at 4.98 µM;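 active = inhibition above the mean over all tested compounds plus 3 SD, cut at about 21% in these data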;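 note: 0% = DMSO only wells and 100% = clavulanate BLA inhibitor control wells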
# TLR4-MyD88 conf: TLR4-MyD88 association inhibitors, retest, confirmation, cell-based, HeLa CL3-4, BLA complementation, FRET ratio; shares compounds with TLR4-MyD88 BLA; inhibition, % at 8.4 µM; 350 compounds, 50% hits; CCF4 FRET ratio;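 active = mean inhibition across three repeat runs above about 25% carried over from the earlier screen, limit read from the data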;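 note: plate controls were DMSO only for no effect and clavulanic acid blocking BLA at full dose for full effect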
# BLA inhibitor ct: inhibits beta-lactamase activity, counter-screen to TLR4-MyD88 binding inhibitors. inhibition, % at 8.4 µM. shares compounds with TLR4-MyD88 BLA. 350 compounds, 63% hits. AID 1237. HeLa BLA reporter, CCF4 FRET ratio;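 active = mean inhibition over three repeats above about 26% taken from the earlier screen, limit read from the data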;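 note: HeLa cells stably expressing beta-lactamase reporter as counterscreen for TLR4-MyD88 inhibitors; 0% = DMSO and 100% = clavulanic acid full inhibition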
# The depositor's hits bear a star; . = no result given. In the library only some 1.8% were active in any assay of this set; here they are far more common.
SMILES,MC4R antagonist,TLR4-MyD88 BLA,MC4R ag barr,NOD2 RIPK2 PPI,TLR9-MyD88 inh,TLR4-MyD88 conf,BLA inhibitor ct
O=C(COc1ccccc1)N1CCN(C(=O)c2ccc([N+](=O)[O-])cc2)CC1,2,-5,-1,-3,-3,.,.
O=C(Oc1ccc2ccc(=O)oc2c1)c1ccco1,-1,.,-3,-9,-4,.,.
CCOc1ccc(NS(=O)(=O)c2cc(OC)ccc2OC)cc1,-5,4,2,-12,2,.,.
CN(C)C=Nc1c(Br)cc(Br)c2nonc12,5,25*,0,-1,6,21,35*
COc1ccc2nc3ccccc3nc2c1NC(=O)c1ccc(Cl)cc1,0,-11,9.1*,1,-6,.,.
CN(C(=O)CSc1nnc(COc2ccccc2F)n1N)C1CCS(=O)(=O)C1 (centres undefined),-3,.,-1,-8,1,.,.
O=C(OCC(=O)N1CCCC1=O)C1CCN(S(=O)(=O)c2ccc(Cl)c(C(F)(F)F)c2)CC1,11,.,2,-10,-2,.,.
C=CCn1c(SCC(C)=O)nc2scc(-c3ccc(C)o3)c2c1=O,0,.,8.3*,-4,13,.,.
CCN(CC(=O)NC1CCS(=O)(=O)C1)C(=O)c1ccc(OC)c([N+](=O)[O-])c1 (centres undefined),0,.,-1,-9,-10,.,.
CCOc1ccc(NCc2cc3c(C(C)(C)C)nn(-c4ccccc4)c3[nH]c2=O)cc1,15,-2,11*,9,9,.,.
CNC(=O)c1cc(NC(=O)N(CCC#N)CCN(C(=O)NC(Cc2ccccc2)C(=O)NC(CC(C)C)C(=O)NC)c2ccccc2)ccc1OC (centres undefined),-1,.,2,-2,4,.,.
CC(C)N(C(=O)[C@H]1C[C@H](CC(=O)NCC23CC4CC(CC(C4)C2)C3)C(=O)N2CCc3c([nH]c4ccc(Cl)cc34)[C@]12C)C(C)C,12,.,-1,3,-18,.,.
O=C(O)c1cccc2c1C(=O)N(CC1CCCO1)C2 (centres undefined),-2,9,-2,-3,6,.,.
Brc1ccc(/C=N/Nc2ccc3ccccc3n2)cc1,-13,0,11*,-18,1,.,.
CC(OC(=O)c1ccco1)C(=O)NC1CCCCC1 (centres undefined),0,6,-1,-8,0,.,.
COc1ccc(Cn2c(C)nnc2-c2cnn(C)c2N)cc1,-5,-3,-2,-6,-4,.,.
Cc1ccc(C)c(NS(=O)(=O)c2ccc(OCC(=O)NCc3ccco3)cc2)c1,12,26*,0,3,3,3,1
COc1ccc2nc(/C(C#N)=C\c3ccc(C(=O)O)cc3)[nH]c2c1,-18,27*,-2,16,16,13,27*
CCCCC(CC)Cn1c2nc3ccccc3nc2c2c(=N)oc(C)nc21 (centres undefined),.,48*,.,.,.,-6,-6
Cc1ccc(NC(=O)C2(C)CCN2C2Cc3ccccc3C2)cc1 (centres undefined),4,.,8.4*,-3,.,.,.
CCOc1ccc(Nc2oc(-c3ccc(Cl)cc3)nc2C#N)cc1,-14,1,8.9*,-13,6,.,.
Cc1ccccc1NC(=O)COC(=O)CCC(=O)c1cccs1,8,.,-2,2,-4,.,.
COc1ccc(/C=N\NC(=O)c2ccc(-c3ccccc3)cc2)cc1COC(C)=O,0,.,9.1*,-9,0,.,.
Cn1c(=O)c2c(nc(Sc3ncccn3)n2Cc2ccccc2Cl)n(C)c1=O,-5,2,-2,1,-9,.,.
CC(NC(=O)OC(C)(C)C)C(=O)Oc1cc2oc(=O)cc(-c3ccccc3)c2cc1Cl (centres undefined),3,11,-1,39*,31*,.,.
SMILES,MC4R antagonist,TLR4-MyD88 BLA,MC4R ag barr,NOD2 RIPK2 PPI,TLR9-MyD88 inh,TLR4-MyD88 conf,BLA inhibitor ct
O=C(NCCN1C(=O)S/C(=C\c2ccc(Cl)c(Cl)c2)C1=O)c1cnccn1,6,5,1,-1,-4,.,.
O=C(CCCc1ccccc1)c1ccc2c(c1)OCCO2,-2,25*,4,2,-7,-2,1
N#C/C(=C\c1ccc(Cl)cc1)c1nc2ccccc2o1,3,18,8.9*,-7,-9,.,.
CCOc1ccc(NC(=O)/C(C#N)=C/c2ccc(N3CCCC3)c(C)c2)cc1,-3,27*,1,1,11,28*,65*
CCOC(=O)CC(=O)CSc1ncnc2c1nnn2-c1ccccc1,-3,.,1,-4,8,.,.
N#CC1CC(c2ccc([N+](=O)[O-])cc2)=NN1c1ccc([N+](=O)[O-])cc1 (centres undefined),14,56*,-2,7,16,56*,83*
Cc1ccc(S(=O)(=O)N2CCC(C(=O)OCC(=O)NC(C)c3ccc(F)cc3)CC2)cc1C (centres undefined),21,.,0,-4,-8,.,.
O=c1cc(C(F)(F)F)[nH]c2ccc(C(F)(F)F)cc12,14,.,7,12,-9,.,.
CN(C)c1ccc(/C=C/c2cc[n+](C)cc2)cc1,-37,26*,-1,1,3,11,21
COc1ccc(N(CN2C(=O)C3CCCCC3C2=O)C(=O)c2ccco2)cc1 (centres undefined),0,.,1,-2,.,.,.
CN(C)c1ccc(/C=N/N=C/c2ccccc2O)cc1,27,37*,-1,-6,20,58*,53*
Cc1cccc(C)c1NC(=O)C(c1ccnc2ccccc12)n1c(=O)c(-c2ccco2)nc2ccccc21 (centres undefined),.,.,.,-17,.,.,.
O=C(Cn1ncc(Cl)c(Cl)c1=O)N1CCOCC1,2,17,5,3,.,.,.
Cc1cc(Cl)ccc1OCC(=O)N/N=C1\CC2C=CCC12 (centres undefined),3,-8,-1,-2,7,.,.
N#CC1(NC(=O)COc2ccc(C(N)=O)cc2)CCCC1,3,.,-2,0,-4,.,.
O=C(Nc1ccc(Nc2ccccc2)cc1)c1cc([N+](=O)[O-])ccc1Cl,0,.,-1,-9,-4,.,.
O=C(Nc1ccc(F)c(F)c1)c1cnc(-c2ccccc2)nc1-c1ccccc1,-1,6,8.7*,-12,16,.,.
